Measurements reported in ChEMBL document CHEMBL4020742, “Design and optimization of purine derivatives as in vivo active PDE10A inhibitors” (Bioorg Med Chem, 2017).
pIC50: −log10 of the molar value. One block for each molecule: values may come before it.

Assays:
[1] = molecular target: T1, cAMP and cAMP-inhibited cGMP 3',5'-cyclic phosphodiesterase 10A (Homo sapiens, UniProt Q9Y233); experiment: (§1) Inhibition of recombinant human N-terminal GST-tagged PDE10A1 (2 to 789 residues) expressed in baculovirus infected Sf9 cells using fluorescein-labeled cAMP as substrate preincubated for 15 mins followed by substrate addition measured after 30 mins by IMAP fluorescence polarization assay
T1 sequence (Q9Y233 whole entry, the tested form may be a part): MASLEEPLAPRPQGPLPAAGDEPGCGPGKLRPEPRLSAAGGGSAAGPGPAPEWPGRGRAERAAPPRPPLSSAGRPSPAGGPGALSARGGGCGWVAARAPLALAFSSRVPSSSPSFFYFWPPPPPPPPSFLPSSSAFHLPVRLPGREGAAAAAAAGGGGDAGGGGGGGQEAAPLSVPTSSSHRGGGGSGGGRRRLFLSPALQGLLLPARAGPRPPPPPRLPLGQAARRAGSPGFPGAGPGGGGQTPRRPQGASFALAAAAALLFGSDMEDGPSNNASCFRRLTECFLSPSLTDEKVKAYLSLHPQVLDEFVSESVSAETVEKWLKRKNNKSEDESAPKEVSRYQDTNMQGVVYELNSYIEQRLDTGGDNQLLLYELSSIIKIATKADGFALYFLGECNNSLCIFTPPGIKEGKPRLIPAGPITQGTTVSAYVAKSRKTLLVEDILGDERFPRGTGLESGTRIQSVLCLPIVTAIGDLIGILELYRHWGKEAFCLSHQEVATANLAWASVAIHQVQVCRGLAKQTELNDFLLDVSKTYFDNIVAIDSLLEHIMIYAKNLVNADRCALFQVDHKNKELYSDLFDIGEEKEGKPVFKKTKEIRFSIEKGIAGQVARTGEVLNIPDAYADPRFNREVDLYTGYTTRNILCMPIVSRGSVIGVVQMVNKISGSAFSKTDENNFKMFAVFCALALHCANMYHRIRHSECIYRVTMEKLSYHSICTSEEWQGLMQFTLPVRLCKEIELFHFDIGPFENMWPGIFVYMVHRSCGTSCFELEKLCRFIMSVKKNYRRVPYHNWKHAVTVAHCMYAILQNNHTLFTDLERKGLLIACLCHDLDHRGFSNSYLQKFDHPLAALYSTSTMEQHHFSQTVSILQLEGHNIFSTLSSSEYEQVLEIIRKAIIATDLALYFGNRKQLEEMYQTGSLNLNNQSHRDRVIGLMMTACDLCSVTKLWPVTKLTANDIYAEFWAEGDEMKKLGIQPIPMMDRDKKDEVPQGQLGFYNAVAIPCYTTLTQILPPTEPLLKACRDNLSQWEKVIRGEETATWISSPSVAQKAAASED
How it was run: (§2)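 Recombinant PDE4A1A, PDE2A1 or PDE10A1 was incubated with compound (1% DMSO, duplicate) for 15 min at RT. Fluorescein-cAMP was then added for 30 min at RT, and the reaction was stopped with IMAP binding reagent (1 h, dark). FP was read at Ex485/Em535. Inhibition was set against no-enzyme and DMSO controls. IC50 came from a four-parameter logistic fit; values are the mean of at least two measurements.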

[2] = molecular target: T2, CYP1A2 (Homo sapiens, UniProt P05177); experiment: Inhibition of CYP1A2 in human microsomes at 10 uM using phenacetin as substrate preincubated for 5 mins followed by NADPH addition measured 20 mins relative to control; format: ADME; details: probe phenacetin, read-out: TDI
T2 sequence (P05177 whole entry): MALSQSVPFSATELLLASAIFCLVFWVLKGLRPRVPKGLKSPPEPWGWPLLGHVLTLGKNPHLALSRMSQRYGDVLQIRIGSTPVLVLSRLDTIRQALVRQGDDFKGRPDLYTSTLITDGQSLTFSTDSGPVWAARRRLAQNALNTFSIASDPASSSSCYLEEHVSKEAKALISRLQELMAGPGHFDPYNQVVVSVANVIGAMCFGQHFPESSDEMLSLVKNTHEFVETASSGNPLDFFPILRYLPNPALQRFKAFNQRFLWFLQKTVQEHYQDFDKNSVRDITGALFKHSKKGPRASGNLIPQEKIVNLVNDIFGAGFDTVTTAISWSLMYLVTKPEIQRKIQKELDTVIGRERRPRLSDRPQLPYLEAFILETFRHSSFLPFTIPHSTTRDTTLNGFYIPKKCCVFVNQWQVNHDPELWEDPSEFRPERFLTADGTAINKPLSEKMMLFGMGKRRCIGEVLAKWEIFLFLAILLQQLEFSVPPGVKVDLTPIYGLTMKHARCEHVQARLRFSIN
How it was run: (§3)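 Pooled human microsomes (0.2 mg/mL) in 100 mM phosphate pH 7.4 with a probe cocktail: midazolam 10 µM, dextromethorphan 10 µM, diclofenac 20 µM, phenacetin 100 µM, mephenytoin 100 µM. Test compound was 10 µM; organic solvent was under 1%. After 5 min preincubation at 37 °C, 1 mmol/L NADPH was added and the reaction ran 20 min, keeping substrate conversion below 20%. Metabolite formation was expressed relative to PBS control.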

[3] = molecular target: T3, Cytochrome P450 3A4 (Homo sapiens, UniProt P08684); experiment: Time-dependent inhibition of CYP3A4 in human microsomes at 10 uM using midazolam as substrate preincubated for 5 mins followed by NADPH addition measured 20 mins relative to control; format: ADME; details: microsomes, 20 min, 10 µM
T3 sequence (P08684 whole entry): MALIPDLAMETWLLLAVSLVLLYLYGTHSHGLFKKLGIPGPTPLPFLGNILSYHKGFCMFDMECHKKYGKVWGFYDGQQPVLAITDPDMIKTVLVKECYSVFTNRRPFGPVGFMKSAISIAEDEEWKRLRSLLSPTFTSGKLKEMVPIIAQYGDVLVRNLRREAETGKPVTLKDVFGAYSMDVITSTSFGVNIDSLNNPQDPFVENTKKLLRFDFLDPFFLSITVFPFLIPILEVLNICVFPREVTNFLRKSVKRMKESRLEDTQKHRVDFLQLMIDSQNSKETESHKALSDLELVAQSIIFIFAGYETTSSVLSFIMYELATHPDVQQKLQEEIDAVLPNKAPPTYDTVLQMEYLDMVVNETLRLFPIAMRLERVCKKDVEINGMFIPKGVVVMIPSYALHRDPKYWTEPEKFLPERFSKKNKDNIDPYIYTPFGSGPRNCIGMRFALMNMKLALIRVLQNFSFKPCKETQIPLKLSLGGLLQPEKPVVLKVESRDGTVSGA

[4] = molecular target: CYP3A4 (Homo sapiens, UniProt P08684); experiment: (§4) Inhibition of CYP3A4 in human microsomes at 10 uM using midazolam as substrate preincubated for 5 mins followed by NADPH addition measured 20 mins relative to control; format: ADME; details: human microsomes, probe midazolam, read-out: TDI; how it was run: as §3
CYP3A4, sequence (P08684 whole entry): as above

[5] = molecular target: T4, CYP2C9 (Homo sapiens, UniProt P11712); experiment: (§5) […] of CYP2C9 in human microsomes at 10 uM using diclofenac as substrate preincubated for 5 mins followed by NADPH addition measured 20 mins relative to control; format: ADME; details: human microsomes, probe diclofenac, read-out: TDI
T4 sequence (P11712 whole entry): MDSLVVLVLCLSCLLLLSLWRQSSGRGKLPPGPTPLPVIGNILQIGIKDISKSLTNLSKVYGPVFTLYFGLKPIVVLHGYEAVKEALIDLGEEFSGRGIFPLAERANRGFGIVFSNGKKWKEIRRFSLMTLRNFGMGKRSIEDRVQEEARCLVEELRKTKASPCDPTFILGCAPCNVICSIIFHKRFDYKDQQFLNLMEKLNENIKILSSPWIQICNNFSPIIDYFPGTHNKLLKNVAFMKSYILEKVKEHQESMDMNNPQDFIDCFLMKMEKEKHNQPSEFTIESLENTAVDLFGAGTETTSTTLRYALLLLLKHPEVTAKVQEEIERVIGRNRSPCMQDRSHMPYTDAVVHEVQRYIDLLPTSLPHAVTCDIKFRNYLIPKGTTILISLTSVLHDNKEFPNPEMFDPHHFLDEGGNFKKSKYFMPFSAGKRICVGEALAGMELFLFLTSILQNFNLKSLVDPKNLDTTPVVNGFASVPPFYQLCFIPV

[6] = Half life in human liver microsomes at 1 uM preincubated for 5 mins followed by NADPH addition measured up to 30 mins by LC-MS/MS analysis; format: ADME, microsome
How it was run: (§6)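 Liver microsomes (0.5 mg/mL) plus 1 µM compound were preincubated 5 min at 37 °C in 0.1 M phosphate buffer pH 7.4 containing EDTA and MgCl₂. NADPH started the reaction. Samples at 0, 5, 10 and 30 min were quenched with cold acetonitrile containing tinidazole internal standard and centrifuged. Parent remaining was quantified by LC/MS/MS.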

[7] = molecular target: T5, CYP2D6 (Homo sapiens, UniProt P10635); experiment: (§7) […] of CYP2D6 in human microsomes at 10 uM using dextromethorphan as substrate preincubated for 5 mins followed by NADPH addition measured 20 mins relative to control; format: ADME; details: human microsomes, probe dextromethorphan, read-out: TDI
T5 sequence (P10635 whole entry): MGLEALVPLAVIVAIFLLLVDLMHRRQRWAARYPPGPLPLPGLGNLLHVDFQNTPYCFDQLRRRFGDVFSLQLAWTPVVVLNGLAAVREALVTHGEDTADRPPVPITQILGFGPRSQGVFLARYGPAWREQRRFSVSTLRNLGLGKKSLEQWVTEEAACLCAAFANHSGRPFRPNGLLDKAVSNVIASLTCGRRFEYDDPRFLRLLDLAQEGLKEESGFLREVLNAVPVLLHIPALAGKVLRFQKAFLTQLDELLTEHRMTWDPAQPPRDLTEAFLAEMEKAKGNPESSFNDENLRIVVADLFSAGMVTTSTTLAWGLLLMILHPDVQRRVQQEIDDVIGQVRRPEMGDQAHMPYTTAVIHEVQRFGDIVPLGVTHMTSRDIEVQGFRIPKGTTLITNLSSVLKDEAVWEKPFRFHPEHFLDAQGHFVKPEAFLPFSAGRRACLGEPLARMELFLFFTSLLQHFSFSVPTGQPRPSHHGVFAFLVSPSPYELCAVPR

[8] = molecular target: T5, CYP2D6; experiment: Inhibition of CYP2D6 in human microsomes at 10 uM using dextromethorphan as substrate preincubated for 5 mins followed by NADPH addition measured 20 mins relative to control; format: ADME; details: human microsomes, probe dextromethorphan, read-out: TDI; how it was run: as §3
[9] = molecular target: T4, CYP2C9; experiment: Inhibition of CYP2C9 in human microsomes at 10 uM using diclofenac as substrate preincubated for 5 mins followed by NADPH addition measured 20 mins relative to control; format: ADME; details: human microsomes, probe diclofenac, read-out: TDI; how it was run: as §3
[10] = molecular target: T2, CYP1A2; experiment: (§8) Time-dependent inhibition of CYP1A2 in human microsomes at 10 uM using phenacetin as substrate preincubated for 5 mins followed by NADPH addition measured 20 mins relative to control; format: ADME; details: human microsomes, probe phenacetin, read-out: TDI
[11] = molecular target: T6, CYP2C19 (Homo sapiens, UniProt P33261); experiment: (§9) […] of CYP2C19 in human microsomes at 10 uM using mephenytoin as substrate preincubated for 5 mins followed by NADPH addition measured 20 mins relative to control; format: ADME; details: human microsomes, probe mephenytoin, read-out: TDI
T6 sequence (P33261 whole entry): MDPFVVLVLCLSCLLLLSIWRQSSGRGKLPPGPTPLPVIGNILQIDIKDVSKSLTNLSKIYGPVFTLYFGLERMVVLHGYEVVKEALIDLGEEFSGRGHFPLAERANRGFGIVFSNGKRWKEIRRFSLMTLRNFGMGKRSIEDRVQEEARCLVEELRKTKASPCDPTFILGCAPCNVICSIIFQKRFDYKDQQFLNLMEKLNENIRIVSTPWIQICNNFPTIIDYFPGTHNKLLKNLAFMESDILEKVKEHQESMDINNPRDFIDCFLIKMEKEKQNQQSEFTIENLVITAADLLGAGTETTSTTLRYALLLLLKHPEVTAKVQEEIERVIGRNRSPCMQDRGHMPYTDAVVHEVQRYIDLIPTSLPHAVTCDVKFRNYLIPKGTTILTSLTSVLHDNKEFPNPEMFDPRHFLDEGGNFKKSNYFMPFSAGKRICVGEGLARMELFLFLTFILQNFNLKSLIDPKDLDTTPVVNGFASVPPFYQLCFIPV

[12] = molecular target: T1, cAMP and cAMP-inhibited cGMP 3',5'-cyclic phosphodiesterase 10A; experiment: as §1, with “cells at 5 uM” for “cells”, “assay relative to control” for “assay”; how it was run: as §2
[13] = Half life in mouse liver microsomes at 1 uM preincubated for 5 mins followed by NADPH addition measured up to 30 mins by LC-MS/MS analysis; format: ADME, microsome; how it was run: as §6
[14] = molecular target: T6, CYP2C19; experiment: Inhibition of CYP2C19 in human microsomes at 10 uM using mephenytoin as substrate preincubated for 5 mins followed by NADPH addition measured 20 mins relative to control; format: ADME; details: human microsomes, probe mephenytoin, read-out: TDI; how it was run: as §3
[15] = molecular target: T3, Cytochrome P450 3A4; experiment: as §4; format: ADME; details: microsomes, 20 min, 10 µM; how it was run: as §3
[16] = molecular target: Cytochrome P450 2C9 (Homo sapiens, UniProt P11712); experiment: as §5; format: ADME; details: microsomes, 20 min, 10 µM
Cytochrome P450 2C9, sequence (P11712 whole entry): as the sequence (P11712 whole entry) above

[17] = molecular target: Cytochrome P450 2D6 (Homo sapiens, UniProt P10635); experiment: as §7; format: ADME; details: microsomes, 20 min, 10 µM
Cytochrome P450 2D6, sequence (P10635 whole entry): as the sequence (P10635 whole entry) above

[18] = molecular target: Cytochrome P450 2C19 (Homo sapiens, UniProt P33261); experiment: as §9; format: ADME; details: microsomes, 20 min, 10 µM
Cytochrome P450 2C19, sequence (P33261 whole entry): as the sequence (P33261 whole entry) above

[19] = molecular target: T7, Cytochrome P450 1A2 (Homo sapiens, UniProt P05177); experiment: as §8; format: ADME; details: microsomes, 20 min, 10 µM
T7 sequence (P05177 whole entry): T2 sequence (P05177 whole entry)

SMILES: Cc1ccc(-c2ccc(Cn3cnc4c(N5CCOCC5)ncnc43)cc2)cc1
- pIC50 [1]: 7.12
- inhibition at 20 min, 10 µM [2]: 12%
- TDI [3]: Not Active
- TDI [15]: Not Active
- TDI [16]: Not Active
- half-life at 1 µM [6]: 22.4 min
- TDI [17]: Not Active
- inhibition at 20 min, 10 µM [8]: 6%
- inhibition at 20 min, 10 µM [9]: 30%
- inhibition at 20 min, 10 µM [10]: 20%
- TDI [18]: Not Active
- inhibition [12]: 97%
- half-life at 1 µM [13]: 49.5 min
- inhibition at 20 min, 10 µM [14]: 44%

SMILES: Cc1nc2c(N3CCOCC3)nccn2c1NCc1ccc(-c2cccnc2)cc1
- pIC50 [1]: 6.28
- inhibition [12]: 90%

SMILES: Cc1nc2c(N3CCOCC3)nccn2c1NCc1ccc(-c2ccncc2)cc1
- pIC50 [1]: 6.41
- inhibition [12]: 91%

SMILES: Cc1nc2c(N3CCOCC3)ncnc2n1Cc1ccc(C(=O)Nc2ccccc2)cc1
- pIC50 [1]: 6.89
- inhibition [12]: 96%

SMILES: Cc1nc2c(N3CCOCC3)ncnc2n1Cc1ccc(-c2cnn(C)c2)cc1
- pIC50 [1]: 7.17
- inhibition at 20 min, 10 µM [2]: 21%
- TDI [3]: Not Active
- inhibition at 20 min, 10 µM [4]: 40%
- inhibition at 20 min, 10 µM [5]: 40%
- half-life at 1 µM [6]: 231 min
- inhibition at 20 min, 10 µM [7]: 20%
- inhibition at 20 min, 10 µM [8]: 7%
- inhibition at 20 min, 10 µM [9]: 10%
- TDI [19]: Not Active
- inhibition at 20 min, 10 µM [11]: 80%
- inhibition [12]: 96%
- half-life at 1 µM [13]: 99 min
- inhibition at 20 min, 10 µM [14]: 22%

SMILES: Cc1noc(C)c1-c1ccc(CNc2c(C)nc3c(N4CCOCC4)nccn23)cc1
- pIC50 [1]: 6.29
- inhibition [12]: 90%

SMILES: c1ccc(-c2ccc(Cn3cnc4c(N5CCOCC5)ncnc43)cc2)cc1
- pIC50 [1]: 6.99
- inhibition [12]: 94%

Second part, the molecule after the results:

- pIC50 [1]: 7.25
- inhibition at 20 min, 10 µM [2]: 34%
- TDI [3]: Not Active
- inhibition at 20 min, 10 µM [4]: 12%
- inhibition at 20 min, 10 µM [5]: 10%
- half-life at 1 µM [6]: 18.2 min
- inhibition at 20 min, 10 µM [7]: 60%
- inhibition at 20 min, 10 µM [8]: 6%
- inhibition at 20 min, 10 µM [9]: 18%
- inhibition at 20 min, 10 µM [10]: 30%
- inhibition at 20 min, 10 µM [11]: 70%
- inhibition [12]: 98%
- half-life at 1 µM [13]: 23.9 min
- inhibition at 20 min, 10 µM [14]: 21%
SMILES: Cc1cc(-c2ccc(Cn3c(C)nc4c(N5CCOCC5)ncnc43)cc2)ccn1

- pIC50 [1]: 6.77
- inhibition [12]: 91%
SMILES: Cc1nc2c(N3CCOCC3)ncnc2n1Cc1ccc(-c2ccc(Cl)cc2)cc1

- pIC50 [1]: 6.94
- inhibition [12]: 96%
SMILES: Cc1nc2c(N3CCOCC3)ncnc2n1Cc1ccc(-c2ccncc2)cc1

- pIC50 [1]: 7.21
- inhibition [12]: 94%
SMILES: COc1ccc(-c2ccc(Cn3c(C)nc4c(N5CCOCC5)ncnc43)cc2)cc1
